MT stabilize HCS: stabilizes microtubules in HeLa cells; HeLa tubulin immunostaining HCS, 24 h; share of cells brighter than vehicle mean+2SD; % tubulin-high responders, % at 10 µM; 200,000 tested, 0.83% active; AID 2205;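 active means plate Z-score above 3 for both tubulin-high and condensed-nucleus cell shares, with cell loss under 80%, at 10 µM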;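 further: anti alpha tubulin signal scored within the nucleus-defined area of each cell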
b-catenin transl: alters nuclear translocation of beta-catenin in HeLa cells; immunofluorescence imaging; nuclear translocation activity, % at 5 µM; 190,000 tested, 0.3% active; AID 1665;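 active means nuclear translocation activity above 50% at 5 µM, with a well cell count of 50 or more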;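 further: per-cell ratio of nuclear to cytoplasmic median beta-catenin stain intensity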
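Test system: human HeLa cell line; Doses: 5 µM primary, 0.02–20 µM confirmation; Incubation: 24 h compound exposure, 37°C; Detection: beta-catenin immunofluorescence imaging with DAPI; Read-out: beta-catenin nuclear/cytoplasmic ratio, % activation.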
NPY-Y2 PAM-ag: potentiates or activates human NPY-Y2 receptor | AID 1359 | cells expressing NPY-Y2, potentiator/agonist read-out | activation, % at 3.6 µM | 220,000 tested, 0.45% active | P49146; in the data active means activation above about 27%;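 further: cells stimulated with NPY near EC25 plus isoproterenol at EC100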
NPY Y2 blocker: antagonists of human neuropeptide Y receptor Y2; P49146; 140,000 tested, 0.99% active; AID 793; NPY-Y2 expressing cells, antagonist mode; inhibition, % at 2.7 µM; in the data active means inhibition above about 17%
NPY-Y1 antag: antagonists of human neuropeptide Y receptor Y1; inhibition, % at 3.6 µM; P25929; 200,000 tested, 1% active; HEK293-CNG Y1 cells, membrane potential fluorescence; NPY at EC95, then isoproterenol;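 active means inhibition above the campaign mean inhibition of all tested compounds plus 3 SD, cut at about 20% in these data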
Target sequence (P25929 whole entry, looked up): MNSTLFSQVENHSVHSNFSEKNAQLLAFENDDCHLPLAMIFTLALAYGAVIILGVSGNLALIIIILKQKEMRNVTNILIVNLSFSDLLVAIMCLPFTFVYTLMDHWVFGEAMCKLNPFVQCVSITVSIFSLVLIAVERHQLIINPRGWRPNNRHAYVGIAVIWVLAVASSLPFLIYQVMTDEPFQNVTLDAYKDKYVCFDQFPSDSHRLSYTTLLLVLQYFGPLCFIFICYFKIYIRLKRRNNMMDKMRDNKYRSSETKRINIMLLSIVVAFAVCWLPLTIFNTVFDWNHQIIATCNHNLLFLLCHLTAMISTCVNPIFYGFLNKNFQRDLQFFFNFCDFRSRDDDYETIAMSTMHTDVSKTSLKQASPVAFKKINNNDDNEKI
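Assay system: HEK293 Y1/CNG channel cell line; Doses: single compound dose of 3.6 µM, 0.4% DMSO; Timing: dye 3 h, compound 60 min room temperature, stimulation 45 min; Technique: Membrane-potential fluorescent dye readout; Measure: % inhibition of NPY effect.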
NPY-Y1 PAM-ag: potentiators or agonists of human neuropeptide Y receptor Y1; P25929; NPY-Y1 expressing cells, potentiator/agonist activation; activation, % at 3.6 µM; 220,000 tested, 0.37% active; AID 1304; in the data active means activation above about 33%, passing the limit was not always enough;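 further: cells stimulated with NPY at EC10 then isoproterenol at EC100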
Large screens that a line does not name were inactive. Sampled rows, rich in hits. Any-hit rate of the full collection: about 2.6%.

CCOC(=O)C1=C(C)NC2=C(C(=O)CC(c3cccs3)C2)C1c1cccs1 (centres undefined)	MT stabilize HCS 18.3
N#Cc1c(N)nc2c(c1-c1ccc3c(c1)OCO3)CCc1ccccc1-2	MT stabilize HCS 26
Cc1cc2c(cc(C(=O)OCC(=O)NCc3cccs3)n2C(C)C)o1	MT stabilize HCS 30.0, b-catenin transl 65.1
Cc1c(C(=O)OCC(C)C)[nH]c2c1C(=O)CC(c1ccco1)C2 (centres undefined)	b-catenin transl 183
Cc1c(Br)c([N+](=O)[O-])nn1CCCC(=O)NC(C)c1ccccc1 (centres undefined)	none (no result: NPY Y2 blocker)
O=C(CSc1nc2ncccc2[nH]1)c1cccc([N+](=O)[O-])c1	none
O=S(=O)(Nc1nc2ccccc2nc1N1CCN(c2ccccc2)CC1)c1ccc(F)cc1	none
O=C(Cc1ccc(F)cc1)Nc1ccc(S(=O)(=O)N2CCCCC2)cc1	none (no result: NPY Y2 blocker)
COc1cccc2sc(Nc3nc(-c4cc5ccccc5oc4=O)cs3)nc12	MT stabilize HCS 18.4, b-catenin transl 121.7
COC(=O)C1=C(N)Oc2cc(N(C)C)ccc2C1c1ccccc1OC (centres undefined)	MT stabilize HCS 27
COc1ccccc1N1CCN(C(=O)c2ccoc2C)CC1	none
Cc1ccc(Cl)cc1N1CCN(C(=O)Cc2csc(Nc3nc(=S)[nH]c4ccccc34)n2)CC1	MT stabilize HCS 9.5 (no result: NPY Y2 blocker)
CC1(C)COC(/C=C/c2cccc([N+](=O)[O-])c2)=N1	MT stabilize HCS 24 (no result: NPY Y2 blocker)
COc1ccc(C(C)=O)cc1CSc1nc2ccccc2c(=O)n1-c1ccccc1	none
Cc1ccc(NC2=NC3(CCCCC3)N=C(N)N2)c(C)c1	none (no result: b-catenin transl)
CCCC1=Nc2cc(C(=O)NCCCOC(C)C)ccc2Sc2ccccc21	MT stabilize HCS 22, b-catenin transl 72
COc1ccccc1CNC(=O)CSc1ccccc1	none (no result: NPY Y2 blocker)
COc1cccc2sc(NN)nc12	none (no result: NPY Y2 blocker)
COc1ccc(CCNCC(O)Cn2c3ccccc3c3ccccc32)cc1OC (centres undefined)	none (no result: NPY Y2 blocker)
Cn1c(=O)c2c(nc(CN3CCC(C(N)=O)CC3)n2CCc2ccccc2)n(C)c1=O	b-catenin transl 114
CS(=O)(=O)c1ccc(C(=O)NC2CCCc3ccccc32)cc1 (centres undefined)	none (no result: NPY Y2 blocker)
Cc1cc(OCC(F)(F)C(F)(F)C(F)(F)C(F)(F)C(F)(F)C(F)F)nc(N)n1	NPY-Y2 PAM-ag 38, NPY-Y1 PAM-ag 62
O=C(O)CSc1nc(-c2ccc(Cl)cc2)nc2c1oc1ccccc12	none
CN(C)c1ccc(N=Nc2ccccc2C(=O)OCC(=O)NCC2CCCCC2)cc1	NPY-Y2 PAM-ag 54, NPY-Y1 PAM-ag 59
Cc1ccc2[nH]c(=O)c(CN(Cc3ccco3)C(=O)c3ccncc3)cc2c1	MT stabilize HCS 14
COC(=O)c1c(NC(=O)c2c(-c3ccccc3Cl)noc2C)sc2c1CCC2	NPY Y2 blocker 23, NPY-Y1 antag 37 (no result: b-catenin transl)
COc1cccc(OC)c1C(=O)Nc1cc(C)nn1-c1nc2ccccc2[nH]1	MT stabilize HCS 9.3 (no result: NPY Y2 blocker)
C=CCn1c(C)c(C(C)=O)c(N2CCN(C(c3ccccc3)c3ccccc3)CC2)nc1=S	none (no result: NPY Y2 blocker)
Cc1cc(Nc2nc3ccccc3nc2Cl)n(-c2ccccc2)n1	MT stabilize HCS 12 (no result: b-catenin transl)
Cc1cc(Nc2cccc(Cl)n2)n(-c2ccccc2)n1	none
CCCC(c1nnnn1C1CCCCC1)N1CCN(c2ncccn2)CC1 (centres undefined)	none
CCOc1ccc(NC(=O)CCCc2cc(-c3ccc(OCC)cc3)on2)cc1	none
CNC(=S)N(CCc1c(C)[nH]c2ccc(Cl)cc12)Cc1cccs1	NPY-Y2 PAM-ag 44, NPY-Y1 PAM-ag 49 (no result: NPY Y2 blocker)
C=C(C)C1CC=C(C)/C(=N\NC(=S)Nc2ccc(C)cc2)C1 (centres undefined)	none (no result: b-catenin transl)
C=CCn1c(SCc2c(C)noc2C)nc2cc(C(=O)O)ccc2c1=O	MT stabilize HCS 35.5 (no result: b-catenin transl)
COc1ccccc1N1CCN(C(=O)c2oc3cc(C)cc(C)c3c2C)CC1	MT stabilize HCS 24.8
Clc1cccc(NCc2cn3cccnc3n2)c1	none (no result: NPY Y2 blocker)
CCCN1CCC(=NNc2ccc(S(=O)(=O)N(CC)CC)cc2[N+](=O)[O-])CC1	b-catenin transl 112 (no result: NPY Y2 blocker)
COc1cccc(-n2c(SCC(=O)Nc3sc4c(c3C(N)=O)CCC4)nc3ccccc3c2=O)c1	none
COc1ccc(C2CC(c3c(O)cc(C)oc3=O)=NCCS2)c(OC)c1 (centres undefined)	b-catenin transl 110
OCCN1CCN(c2cc(C(F)(F)F)nc3c(F)cccc23)CC1	none (no result: MT stabilize HCS, NPY Y2 blocker, NPY-Y1 antag)
COc1ccc(S(=O)(=O)N2CCOCC2)cc1NC(=O)CSc1n[nH]c(C(C)C)n1	none (no result: NPY Y2 blocker)
COc1cccc2sc(Nc3nc(-c4ccncc4)cs3)nc12	MT stabilize HCS 22.5, b-catenin transl 54.7, NPY-Y2 PAM-ag 35.2, NPY-Y1 PAM-ag 40.4 (no result: NPY Y2 blocker)
CCOC(=O)c1ccc(N2CCN(C(C)=O)CC2)c(NC(=O)c2cccnc2)c1	none (no result: NPY Y2 blocker)
Cc1ccc(CN(C)C(=O)c2cc(COc3ccc(F)cc3Cl)on2)o1	NPY-Y1 antag 20 (no result: NPY Y2 blocker)
Cc1ccc(S(=O)(=O)N=Nc2c(O)[nH]c3ccccc23)cc1	none
O=C(N/N=C/c1c(-c2ccccc2)[nH]c2ccccc12)c1cccnc1	MT stabilize HCS 18 (no result: NPY Y2 blocker)
CCCC(=O)N=C1SC2CS(=O)(=O)CC2N1c1ccc(C(C)=O)cc1 (centres undefined)	none
N=c1c2c(-c3ccccc3)c(-c3ccccc3)n(Cc3ccco3)c2ncn1CCO	NPY Y2 blocker 63.4, NPY-Y1 antag 37.8
COc1ccccc1NC(=O)c1ccccc1-c1nc(-c2ccccc2OC)no1	none
O=C(NCCCn1ccnc1)c1ccncc1	none
CC(=O)c1ccc(NC(=O)CC23CC4CC(C2)CC(n2nnc(C)n2)(C4)C3)cc1	none (no result: NPY Y2 blocker)
CC(C)C(c1nnnn1C(C)(C)C)N1CCN(c2cccc(Cl)c2)CC1 (centres undefined)	NPY Y2 blocker 22, NPY-Y1 antag 48
CCOC(=O)CCC(NC(=O)CCCCCCCC(=O)NC(CCC(=O)OCC)C(=O)OCC)C(=O)OCC (centres undefined)	none
CCC(Oc1nc2ccccc2nc1-c1ccccc1NC(C)=O)C(=O)c1ccccc1 (centres undefined)	NPY Y2 blocker 20, NPY-Y1 antag 33
COCCNC(=O)/C=C/c1c(Cl)cccc1Cl	none
C#CC[N+]1(CC#Cc2ccccc2)CCCC1	none
O=C(N/N=C/C(Br)=C/c1ccccc1)c1n[nH]c2c1CCC2	b-catenin transl 161
CCOC(=O)C1CCN(C(=O)COC(=O)CNC(=O)c2ccc(OC)cc2)CC1	none (no result: NPY Y2 blocker)
Cc1cc(C)cc(NC(=O)c2cccn2-c2ncc(C(F)(F)F)cc2Cl)c1	none (no result: b-catenin transl)
COc1ccc(CC(=O)n2nc(-c3ccc(Cl)cc3)nc2NCc2ccco2)cc1	MT stabilize HCS 28

Screening data (PubChem BioAssay)
